Test results published in PMC6980386 (Traffic (Copenhagen, Denmark), 2019).

Target: FL huCD4 R8A (Homo sapiens, UniProt P01730, R8A)
Test: CADA down-modulation of cellular huCD4
Format: cell-based
Settings: read-out: Cellular huCD4 IC50 (μM) Mean, HEK293T, CADA 48h
Outline: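 HEK293T cells, seeded overnight in DMEM with 10% serum, 1 mM sodium pyruvate and 0.075% NaHCO₃, were lipofected with full-length human CD4 (WT or mutant). Test compound in DMSO was added 6 h post-transfection as 1:5 serial dilutions (50–0.016 μM) for 48 h. Surface CD4 was stained with FITC/APC anti-CD4 (SK3) and read by flow cytometry. IC50 is 50% of the untreated signal, from four-parameter fits of ≥3 replicate experiments. FC is mutant/WT mean IC50.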

C=C1CN(S(=O)(=O)c2ccc(C)cc2)CCCN(Cc2ccccc2)CCCN(S(=O)(=O)c2ccc(C)cc2)C1 [CADA, Cyclotriazadisulfonamide]
IC50: 4.2 µM
